This is a sample that favours compounds with a hit; in the whole collection about 3% have one here.
Granule exo inh: blocks lytic granule exocytosis; TALL-104 LAMP-1 surface exposure, flow cytometry; cells stimulated with thapsigargin and PMA; inhibition, % at 10 µM; actives 0.66% (n = 360,000); AID 651702;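 active = inhibition above about 55%, limit read from the data; inconclusive = no clear call, values can overlap the other calls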
Cardio protect: modulators protecting cardiomyocytes from myocardial damage; H9c2 cardiomyocytes, H2O2 injury protection, ATPLite, 2 h; protection from H2O2 cell death, % at 20 µM; actives 0.63% (n = 360,000); AID 588492;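 active = compounds giving at least 50% protection of heart cells from peroxide-induced death in the single-dose screen, raw or plate-pattern-corrected value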;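 note: 0% = DMSO wells with peroxide and 100% = DMSO wells without peroxide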
SENP1 FRET inh: inhibitors of human SENP1 SUMO protease catalytic domain | Q9P0U3 | recombinant SENP1 catalytic domain, CyPet-SUMO1-YPet FRET cleavage | inhibition, % at 10 µM | actives 0.21% (n = 360,000);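 active = inhibition at least 30% at 10 µM, raw YFP signal under a set limit, fluorescence ratio 0.5 to 1.5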;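 note: 0% = enzyme with DMSO and 100% = no enzyme wells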
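Material: hSENP1 catalytic domain, recombinant; medium: Tris pH 8 with BME, BSA, NP40 and catalase; compound: single concentration of 10 µM compound, 0.5% DMSO final; technique: FRET read of cyan and yellow fluorescence; timing: 50 min enzyme reaction, room temperature, light-protected; reagent: SFCypet-SUMO1-SFYpet substrate at 25 nM; control set: no-enzyme low, enzyme-DMSO high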
Pemphigus Ab inh: inhibitors of pemphigus antibody binding to human desmoglein-3. P32926. DSG3-coupled beads, scFv-anti-DSG3-GFP binding, flow cytometry; stronger effect = lower value. binding (percent of control), % at 10 µM. actives 0.48% (n = 310,000);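 active = binding more than 3 SD below its plate's average and above zero; inconclusive = below that plate limit but binding exactly zero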;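 note: hits lower antibody fragment binding to DSG3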
Target sequence (P32926 whole entry, looked up, the tested form may be a part): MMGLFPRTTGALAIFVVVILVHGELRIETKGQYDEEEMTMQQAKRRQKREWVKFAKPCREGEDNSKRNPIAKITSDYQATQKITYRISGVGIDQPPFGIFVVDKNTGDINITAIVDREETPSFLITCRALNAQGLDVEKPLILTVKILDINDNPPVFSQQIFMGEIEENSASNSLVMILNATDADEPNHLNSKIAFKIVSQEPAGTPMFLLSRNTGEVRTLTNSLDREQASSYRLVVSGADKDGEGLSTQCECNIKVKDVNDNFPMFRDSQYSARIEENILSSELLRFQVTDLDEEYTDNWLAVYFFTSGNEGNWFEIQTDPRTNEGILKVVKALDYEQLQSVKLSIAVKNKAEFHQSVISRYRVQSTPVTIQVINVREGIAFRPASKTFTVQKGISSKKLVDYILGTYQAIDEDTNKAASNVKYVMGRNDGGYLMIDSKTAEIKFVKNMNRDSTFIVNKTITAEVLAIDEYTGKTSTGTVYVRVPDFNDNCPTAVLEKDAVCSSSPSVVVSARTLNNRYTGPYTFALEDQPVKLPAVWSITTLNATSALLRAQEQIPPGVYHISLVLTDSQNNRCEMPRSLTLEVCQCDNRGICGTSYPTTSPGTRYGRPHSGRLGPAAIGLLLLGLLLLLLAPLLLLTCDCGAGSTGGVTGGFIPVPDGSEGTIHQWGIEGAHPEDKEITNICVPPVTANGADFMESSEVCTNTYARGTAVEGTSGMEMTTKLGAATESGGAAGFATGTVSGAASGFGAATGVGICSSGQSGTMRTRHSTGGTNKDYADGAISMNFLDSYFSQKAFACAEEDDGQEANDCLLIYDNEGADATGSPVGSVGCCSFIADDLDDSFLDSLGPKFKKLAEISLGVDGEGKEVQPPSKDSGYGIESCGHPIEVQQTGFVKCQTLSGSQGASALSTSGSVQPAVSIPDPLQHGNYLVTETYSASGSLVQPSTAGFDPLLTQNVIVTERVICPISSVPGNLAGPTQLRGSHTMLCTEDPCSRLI
HNF4A DNA FP: change in binding of human HNF4 alpha to DNA. actives 0.3% (n = 360,000). HNF4a-FITC DNA binding, fluorescence polarization, 1 h. P41235. activity change, % at 10 µM; in the data active = activity change above about 30%, passing the limit was not always enough
Myeloid diff MLP: compounds promoting myeloid differentiation | ER-HoxA9 myeloid progenitors, lysozyme-GFP differentiation, flow cytometry | calls only at 10 µM | actives 1% (n = 360,000) | AID 624256;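 active = normalized GFP-positive differentiation at or above the plate's own cutoff, the solvent-only control mean plus 3 SD; inconclusive = no clear call, values can overlap the other calls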;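 note: cells exposed to compound for four days before flow analysis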
Numbers without * were called inactive; i = inactive; ? = inconclusive; · = not tested or not shown; + = active, no number.

SMILES | Granule exo inh | Cardio protect | SENP1 FRET inh | Pemphigus Ab inh | HNF4A DNA FP | Myeloid diff MLP
O=C(O)c1cc(S(=O)(=O)N2CCCCC2)ccc1Cl | -6 | 1 | 0 | 108 | 2 | i
Cc1cc(C(=O)COC(=O)C23CC4CC(CC(O)(C4)C2)C3)c(C)n1C | -8 | 0 | 0 | 89 | -1 | i
CCCc1cc(=O)n2[nH]c(C)cc2n1 | 0 | 4 | -4 | 83* | 0 | i
Cn1nc([N+](=O)[O-])c(C(C#N)c2nc3ccccc3n2C)c(Cl)c1=O (centres undefined) | 71* | 23 | -22 | 102 | -38 | i
CSc1cccc(NC(=O)C(C)C)c1 | 1 | 4 | -1 | 86 | -2 | i
CCNC(=S)N=Nc1c(O)[nH]c2ccc([N+](=O)[O-])cc12 | 1 | 17 | 2 | 40* | 2 | i
O=c1c2ccccc2nc(COc2ccccc2)n1/N=C/c1ccc(O)c(O)c1 | 27 | 56* | 5 | 99 | -1 | i
Cc1ccc(N2C(=O)N(CC(=O)N3c4ccccc4CC3C)C(=O)C2C)cc1 (centres undefined) | 3 | 1 | -1 | 97 | -1 | i
NC(=O)c1nsc(C(=O)N(c2ccccc2)C(C(=O)NC2CCCC2)c2ccc3ncccc3c2)c1N (centres undefined) | 35 | 62* | -42 | 126 | 0 | i
CCCN1CCN(C(=O)CCc2nnc3ccc(N4CCN(c5cccc(OC)c5)CC4)nn23)CC1 | 4 | 55* | 1 | 112 | 0 | i
On1c(-c2ccccc2)nc2ncccc21 | 0 | 11 | -5 | 73* | 1 | i
CCC(=O)N1CCN(c2ccc(NC(=S)NC(=O)c3cc4ccccc4o3)cc2)CC1 | 0 | -17 | 3 | 94 | -2 | i
CCCCc1cn([C@@H](CCCCNC(=O)OC(C)(C)C)C(=O)N2CCN(C(=O)OC(C)(C)C)CC2)nn1 | 103* | 1 | -1 | 102 | -8 | i
COc1ccc(NC(=O)c2ccc(N(C)S(C)(=O)=O)cc2)cc1OC | -3 | -5 | -1 | 98 | 1 | i
O=C(COc1cccc(C(F)(F)F)c1)NCC(c1ccco1)N1CCCCC1 (centres undefined) | 2 | -4 | -2 | 107 | -2 | i
COc1ccc(Cl)cc1NC(=S)NCCO | -1 | -9 | 2 | 97 | 57* | i
CN(C)c1ccc(CN2CCC(C(=O)NC(c3ccc(Cl)cc3)c3cnccn3)CC2)cc1 (centres undefined) | 2 | 2 | -2 | · | 0 | i
CC(=O)c1cc(NC(=O)c2ccc(Cl)cc2)c(=O)oc1/C=C/N(C)C | 3 | 12 | -29 | 129 | 121* | i
Cc1cccc(S(=O)(=O)Nc2cccc(-c3cn4ccsc4n3)c2)c1 | -3 | -17 | 2 | 102 | 0 | i
Nc1cnc(Nc2ccc(Br)cc2)nc1N | 9 | 8 | 1 | 99 | 5 | +
Cc1nn(CC(=O)NC(=O)NC2CCCC(C)C2C)c(=O)c(C#N)c1C (centres undefined) | -2 | -3 | -1 | 97 | -1 | i
COc1ccc(CN2C[C@H]3CCCN3c3cc(Br)ccc3S2(=O)=O)cc1 | 8 | -14 | 4 | 102 | -3 | ?
CCCCn1nc(NC(=O)c2cccs2)c2cc3cc(OC)ccc3nc21 | 24 | 62* | -16 | 114 | 3 | i
Fc1ccc(N2Cc3ccsc3C=N2)cc1 | -3 | -1 | -4 | 105 | 3 | i
O=C(CNC(=O)c1ccco1)N/N=C/c1cc(Br)ccc1O | 10 | 40 | -88 | 99 | 5 | i
SMILES | Granule exo inh | Cardio protect | SENP1 FRET inh | Pemphigus Ab inh | HNF4A DNA FP | Myeloid diff MLP
CCOC(=O)c1sc2ncn(C(C)C(=O)OC)c(=O)c2c1C (centres undefined) | 0 | 4 | 0 | 97 | -4 | i
COc1ccccc1CCNC(=O)CSc1nc(-c2ccco2)cc(C(F)(F)F)n1 | 15 | 4 | 1 | 97 | 0 | i
Cc1ccc(C2CCN(C(=S)Nc3cccc(C)c3)C2)cc1 (centres undefined) | -1 | -11 | 1 | 101 | -1 | i
CCc1nc2c(OCc3ccccc3C)cccn2c1N(C)C(=O)c1ccc(C)cc1 | 7 | -8 | 0 | · | -1 | i
N=C1S/C(=C\c2cccc3ccccc23)C(=O)N1c1ccc(F)cc1 | 1 | -21 | 0 | 90 | 1 | +
Cc1ccc(NC(=O)C2CCN(c3ncnc4sc(C)c(C)c34)CC2)cc1S(=O)(=O)N(C)C | 1 | -1 | -8 | 104 | -3 | i
CC(=O)Nc1ccc(OCC(O)Cn2c3ccccc3c3ccccc32)c(C)c1 (centres undefined) | 3 | -1 | -1 | 79 | -3 | i
CC[C@]12c3[nH]c4ccccc4c3CCN1C(=O)C(CC(=O)NCCc1ccccn1)C[C@@H]2C(=O)N1CCN(C(=O)c2ccco2)CC1 (some centres undefined) | 3 | 6 | -2 | 113 | -4 | i
CC(C)N1C(=O)S/C(=C/c2cccnc2)C1=O | -2 | 3 | 0 | 102 | 0 | i
COc1ccc(C2=NS(=O)(=O)N(C)C(C(=O)NC3CCCCC3)=C2)cc1 | 3 | -12 | -1 | -19* | -5 | i
CCCCOCCCNS(=O)(=O)c1ccccc1 | -3 | -5 | 0 | 127 | -3 | i
Cc1c2ccccc2nc2ccccc12 | 8 | 4 | -72 | · | -2 | i
O=C(c1ccco1)N1CCN(Cc2nc3ccc([N+](=O)[O-])cc3c(=O)n2-c2ccccc2F)CC1 | -4 | 54* | 0 | 103 | -1 | i
COc1ccc(C(=O)NCC(=O)N/N=C/c2ccco2)cc1OC | -8 | 0 | -1 | 118 | 0 | ?
O=C(Cc1ccc2ccccc2c1)Nc1ccccc1Br | -14 | -1 | 1 | 87* | 1 | i
Oc1ccc(C[C@H]2CN([C@@H](Cc3cccc(O)c3)CN3CCC[C@@H]3CN3C(=S)NC[C@@H]3Cc3ccccc3)C(=S)N2CC2CCCCC2)cc1 | 25 | -9 | 2 | · | -1 | +
O=C(NCC1CCCO1)c1ccccc1-c1nc(-c2ccc(Cl)cc2)no1 (centres undefined) | -3 | -4 | 0 | · | 2 | +
Cc1ccc(NC(=O)C(Nc2cccc(C)c2)c2ccccc2)cc1 (centres undefined) | 2 | -10 | -1 | 104 | -1 | i
O=c1c2ccccc2nnn1CCO | 0 | -4 | 1 | 92 | -4 | i

High-throughput results from PubChem BioAssay.
